pIC50: −log10 of the molar value. Active and inactive are the calls of the source. The rule behind the calls is not given here.
Key:
[1] = Selectivity index, ratio of CC50 for human Huh-7 cells to IC50 for Dengue virus serotype 2 New Guinea C infected in pre-seeded Huh-7 cells assessed as inhibition of viral replication incubated for 72 hrs by immunodetection based plaque reduction assay; type: toxicity, cell-based; details: read-out: Selectivity Index
[2] = Selectivity index, ratio of CC50 for human Huh-7 cells to IC50 for Dengue virus serotype 2 New Guinea C infected in pre-seeded Huh-7 cells assessed as inhibition of viral replication incubated for 72 hrs by immunodetection based direct yield reduction assay; type: toxicity, cell-based; details: read-out: Selectivity Index
Procedure, shortened: (§1)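 Direct yield reduction in Huh7 cells (7000/well), infected with 50 TCID₅₀ of DENV or ZIKV, or 25 TCID₅₀ of WNV. Adsorption 1 h at 37 °C, then virus removed and serial compound dilutions added. Incubated 72 h (DENV, ZIKV) or 48 h (WNV). Viral antigen immunodetected on the monolayer. IC₅₀ by non-linear regression, mean of three experiments. SI = CC₅₀ (Huh7, CellTiter-Glo luminescence)/IC₅₀.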

[3] = system: dengue virus type 2; experiment: Antiviral activity against Dengue virus serotype 2 New Guinea C infected in pre-seeded Huh-7 cells assessed as inhibition of viral replication incubated for 72 hrs by immunodetection based direct yield reduction assay; type: functional, organism-based; details: Dengue virus, New Guinea C, Huh-7, 72 h; read-out: IC50
[4] = system: Huh-7; experiment: Effect on formation of DENV replication complex in human Huh-7 cells assessed as reduction NS3 translocation into cytoplasm at 100 uM measured after 16 to 24 hrs by DAPI staining based confocal microscopy analysis; type: functional, cell-based; details: time 16-24 hrs
Procedure, shortened: (§2)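 Huh-7 cells (1 × 10⁴) on coverslips infected with DENV-2 (MOI 0.05), treated (100 or 50 μM as listed), fixed in 4% paraformaldehyde at 8, 12, 16, 24 h; anti-NS3/anti-NS5 with Alexa 488/568 secondaries, DAPI; confocal, 5 random fields at 40×; % positive cells; 2-way ANOVA with Dunnett.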

[5] = Selectivity index, ratio of CC50 for human Huh-7 cells to IC50 for Zika virus H/PF/2013 infected in pre-seeded Huh-7 cells assessed as inhibition of viral replication incubated for 72 hrs by immunodetection based plaque reduction assay; type: toxicity, cell-based; details: read-out: Selectivity Index
[6] = system: Zika virus; experiment: Antiviral activity against Zika virus H/PF/2013 infected in pre-seeded Huh-7 cells assessed as inhibition of viral replication incubated for 72 hrs by immunodetection based plaque reduction assay; type: functional, organism-based; details: H/PF/2013, Huh-7, 72 h
[7] = Selectivity index, ratio of CC50 for human Huh-7 cells to IC50 for West Nile virus lineage 1 (Italy/2009) infected in pre-seeded Huh-7 cells assessed as inhibition of viral replication incubated for 48 hrs by immunodetection based plaque reduction assay; type: toxicity, cell-based; details: read-out: Selectivity Index
[8] = system: West Nile virus; experiment: Antiviral activity against West Nile virus lineage 1 (Italy/2009) infected in pre-seeded Huh-7 cells assessed as inhibition of viral replication incubated for 48 hrs by immunodetection based plaque reduction assay; type: functional, organism-based; details: Huh-7, 48 h
[9] = system: Zika virus; experiment: Antiviral activity against Zika virus H/PF/2013 infected in pre-seeded Huh-7 cells assessed as inhibition of viral replication incubated for 72 hrs by immunodetection based direct yield reduction assay; type: functional, organism-based; details: H/PF/2013, Huh-7, 72 h; procedure, shortened: as §1
[10] = system: Huh-7; experiment: Effect on formation of DENV replication complex in human Huh-7 cells assessed as reduction in NS5 translocation into nucleus at 100 uM measured after 16 to 24 hrs by DAPI staining based confocal microscopy analysis; type: functional, cell-based; details: time 16-24 hrs; procedure, shortened: as §2
[11] = Selectivity index, ratio of CC50 for human Huh-7 cells to IC50 for Zika virus H/PF/2013 infected in pre-seeded Huh-7 cells assessed as inhibition of viral replication incubated for 72 hrs by immunodetection based secondary yield reduction assay; type: toxicity, cell-based; details: read-out: Selectivity Index
[12] = Selectivity index, ratio of CC50 for human Huh-7 cells to IC50 for West Nile virus lineage 1 (Italy/2009) infected in pre-seeded Huh-7 cells assessed as inhibition of viral replication incubated for 48 hrs by immunodetection based direct yield reduction assay; type: toxicity, cell-based; details: read-out: Selectivity Index; procedure, shortened: as §1
[13] = Selectivity index, ratio of CC50 for human Huh-7 cells to IC50 for Dengue virus serotype 2 New Guinea C infected in pre-seeded Huh-7 cells assessed as inhibition of viral replication incubated for 72 hrs by immunodetection based secondary yield reduction assay; type: toxicity, cell-based; details: read-out: Selectivity Index
[14] = system: Huh-7; experiment: Effect on formation of DENV replication complex in human Huh-7 cells assessed as reduction in expression of NS3 at 100 uM measured after 8 to 24 hrs by DAPI staining based confocal microscopy analysis; type: functional, cell-based; details: time 8-24 hrs; procedure, shortened: as §2
[15] = Selectivity index, ratio of CC50 for human Huh-7 cells to IC50 for Zika virus H/PF/2013 infected in pre-seeded Huh-7 cells assessed as inhibition of viral replication incubated for 72 hrs by immunodetection based direct yield reduction assay; type: toxicity, cell-based; details: read-out: Selectivity Index; procedure, shortened: as §1
[16] = system: West Nile virus; experiment: Antiviral activity against West Nile virus lineage 1 (Italy/2009) infected in pre-seeded Huh-7 cells assessed as inhibition of viral replication incubated for 48 hrs by immunodetection based direct yield reduction assay; type: functional, organism-based; details: West Nile virus, lineage 1 (Italy/2009), Huh-7, 48 h; read-out: IC50
[17] = Cytotoxicity against human Huh-7 cells assessed as reduction in cell viability by Celltiter-Glo luminescent cell viability assay; type: cell-based; details: Huh-7 cells
Procedure, shortened: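 Compound-exposed cells assessed by CellTiter-Glo luminescence versus DMSO control; CC50 from dose-response.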

[18] = system: Zika virus; experiment: Antiviral activity against Zika virus H/PF/2013 infected in pre-seeded Huh-7 cells assessed as inhibition of viral replication incubated for 72 hrs by immunodetection based secondary yield reduction assay; type: functional, organism-based; details: H/PF/2013, Huh-7, 72 h
[19] = system: Huh-7; experiment: Effect on formation of DENV replication complex in human Huh-7 cells assessed as reduction in expression of NS5 at 100 uM measured after 8 to 24 hrs by DAPI staining based confocal microscopy analysis; type: functional, cell-based; details: time 8-24 hrs; procedure, shortened: as §2
[20] = system: dengue virus type 2; experiment: Antiviral activity against Dengue virus serotype 2 New Guinea C infected in pre-seeded Huh-7 cells assessed as inhibition of viral replication incubated for 72 hrs by immunodetection based secondary yield reduction assay; type: functional, organism-based; details: Dengue virus, New Guinea C, Huh-7, 72 h; read-out: IC50

## CC(C)OC(=O)[C@H](C)N[P@](=O)(OC[C@H]1O[C@@H](n2ccc(=O)[nH]c2=O)[C@](C)(F)[C@@H]1O)Oc1ccccc1 [SOFOSBUVIR]
[1]
  selectivity ratio at 72 h: 50
[2]
  selectivity ratio at 72 h: 43
[3]
  pIC50: 5.34
[4]
  Activity: inactive
[5]
  selectivity ratio at 72 h: 100
[6]
  pIC50: 5.70
[7]
  selectivity ratio at 48 h: 166
[8]
  pIC50: 5.92
[9]
  pIC50: 5.57
[10]
  Activity: Active
[11]
  selectivity ratio at 72 h: 62
[12]
  selectivity ratio at 48 h: 117
[13]
  selectivity ratio at 72 h: 42
[14]
  Activity: Active
[15]
  selectivity ratio at 72 h: 74
[16]
  pIC50: 5.77
[17]
  CC50: 200 µM
[18]
  pIC50: 5.49
[19]
  Activity: Active
[20]
  pIC50: 5.33
